Results as given in PMC10449972 (Clinical Pharmacokinetics, 2023).

What was measured:
HSD-1 [1] = target: T1, HSD-1 (Homo sapiens, UniProt P28845); details: earlier TMDD model; cited from earlier work
HSD-1 [2] = target: T1, HSD-1; experiment: TMDD model component: binding of SPI-62 to its pharmacological target HSD-1; assay type: in vivo, human (healthy adults)
In short: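 Target-binding component of the simultaneous population PK/PD fit. Drug in the central compartment binds HSD-1 with a second-order association constant (Kon) to form a complex. The complex dissociates with a first-order constant (Koff). Rtotal is the total HSD-1 amount. Data were pooled plasma concentrations from single- and multiple-dose trials plus urinary HSD-1 activity from multiple-dose cohorts. Kd was derived as Koff/Kon, and IIV was exponential.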

[3] = single dose of 0.7 mg SPI-62, plasma; cited from earlier work
human HSD-1 = details: measured in vitro; cited from earlier work
HSD-2 = details: cited from earlier work
hepatic HSD-1 [4] = target: T2, hepatic HSD-1 (Homo sapiens, UniProt P28845); details: cited from earlier work
T2 sequence (P28845 whole entry): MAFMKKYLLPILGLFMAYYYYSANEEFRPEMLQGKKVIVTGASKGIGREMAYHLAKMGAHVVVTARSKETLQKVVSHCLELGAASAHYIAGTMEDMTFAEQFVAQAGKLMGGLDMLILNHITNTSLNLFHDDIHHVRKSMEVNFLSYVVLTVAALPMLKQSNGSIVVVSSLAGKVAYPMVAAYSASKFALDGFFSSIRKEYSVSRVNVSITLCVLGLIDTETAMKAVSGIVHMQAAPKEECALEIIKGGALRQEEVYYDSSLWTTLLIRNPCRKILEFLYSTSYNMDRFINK

hepatic HSD-1 [5] = target: T2, hepatic HSD-1; experiment: Hepatic HSD-1 activity, urinary ratio; assay type: in vivo, human (healthy adults); details: regimens as low as 0.2 mg once daily, lowest dose tested
In short: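 Healthy adults in low-dose multiple-dose cohorts were given oral test compound: 3 mg loading then 0.2 mg once daily (days 2–14); 0.4 mg once daily (days 1–14); or 0.7 or 2 mg single dose, 6-day washout, then once daily (days 7–20). First-morning urine was collected predose and on scheduled days, and steroids were measured by LC-MS/MS. Activity ratio was fitted against time-matched model-predicted plasma concentration using a sigmoid inhibitory Imax model.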

hepatic HSD-1 [6] = details: lowest daily dose of 1 mg ABT-384, last day of dosing; cited from earlier work

T1 sequence (P28845 whole entry): as above

Kd (HSD-1 [2]) [nM] | Kd, ratio of Koff and Kon (HSD-1 [2]; calculated from TMDD model estimates) [nM] | Target capacity (Rtot) expressed as amount of SPI-62 (HSD-1 [2]; corresponds to 5460 nmol) | Kon, second-order association rate constant (HSD-1 [2]; estimated, final PK/PD model) [M⁻¹ s⁻¹] | Inhibition of hepatic HSD-1 (hepatic HSD-1 [5]) | Compound | Rmax, capacity of the target, estimated using PK data alone (HSD-1 [1]) [nmol] | Average Cmax [3] [ng/mL] | Ki (human HSD-1) [nM] | Activity on HSD-2 (HSD-2) | Hepatic HSD-1 inhibition on day 6 (hepatic HSD-1 [4]; after single low dose, 6-day wash out, day 6) [%] | HSD-1 inhibition after repeated doses (hepatic HSD-1 [4]; all low dose groups (0.2 mg with 3 mg loading dose, 0.4, 0.7, 2 mg QD)) | Return of urinary HSD-1 ratio to baseline (hepatic HSD-1 [4]; approximately 16 days after the last dose, lowest dose 0.2 mg) | HSD-1 inhibition (urinary HSD-1 ratio) after the first dose (hepatic HSD-1 [4]; first dose of 0.7 mg) | Hepatic HSD-1 inhibition (hepatic HSD-1 [4]; following a single dose of 0.7 mg) | Hepatic HSD-1 inhibition (hepatic HSD-1 [6])
0.0272 | 0.0272 | approximately 2.2 mg | 2.34e+06 | almost complete inhibition | Cn1c(-c2ccc(C(N)=O)cc2F)nnc1C(C)(C)Oc1c(F)cc(Cl)cc1F [SPI-62] | 6070 | 0.02 | 5.3 | minimal activity | > 30 | full HSD-1 inhibition | incomplete return | substantial HSD-1 inhibition | more than 40% | –
– | – | – | – | – | CC(C)(C(=O)NC1C2CC3CC1CC(C(N)=O)(C3)C2)N1CCN(c2ccc(C(F)(F)F)cn2)CC1 (stereo not drawn) [ABT-384] | – | – | – | – | – | – | – | – | – | full hepatic HSD-1 inhibition
